# Laboratory results taken from the RNAGym collection of RNA variant scans (doi:10.1126/science.aae0568).
# Fewer inactive variants are shown than the library holds.
# B1: tRNA (parent)
# chain: GUUCCGUUGGCGUAAUGGUAACGCGUCUCCCUCCUAAGGAGAAGACUGCGGGUUCGAGUCCCGUACGGAACG
# Variants of: B1
# Assay: yeast fitness relative to wild type (ratio to wild type); higher = fitter; tRNA-Arg(CCU), competitive growth, 37 C, YPD
# In short: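 The tRNA-Arg(CCU) gene variants were made by chemical synthesis with a 3% per-site mutation rate at 69 sites and inserted at the native genomic locus of Saccharomyces cerevisiae. After pooling, the strains were competed in YPD at 37°C for 24 hours in six parallel replicates. Gene amplicons from the start population and each end population were read by 100-nucleotide paired-end sequencing, and Darwinian fitness relative to wild type was taken from genotype frequency changes. Genotypes needed ≥ 100 starting reads, and estimates < 0.5 were set to 0.5.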
row,Variant,yeast fitness
1,C22G U35A U47C C55U A69C,0.542
2,C22G U35A G58A G67U,≤ 0.5
3,C22U A36G,0.948
4,C22G G63C G68U,0.52
5,C22G G58C C61U,0.616
6,C22U C29A C34A G41C A45C U47A C55A,≤ 0.5
7,C22U C27G A57C,≤ 0.5
8,C22U A40C,0.7
9,C22U A40U,0.642
10,C22U A40U A57U A69U,≤ 0.5
11,C22G U54C,0.775
12,C22G U54A,0.591
13,C22U C24G C30G G41C,≤ 0.5
14,C22U A36C A45C,≤ 0.5
15,C22U A43G A57U,0.59
16,C22U C29U G41A C62G,≤ 0.5
17,C22U C27G C66U A69U,≤ 0.5
18,C22U A45G G56C,0.602
19,C22U A40C G58C A69U,≤ 0.5
20,C22U C24G A69C,0.539
21,C22U A42G A45C,≤ 0.5
22,C22G G67C,0.97
23,C22U C24A C29A A36C,≤ 0.5
24,C22U A42U G51C C62U A70U,0.505

row,Variant,yeast fitness
1,C22U A40G G63C G67C A69U,≤ 0.5
2,C22U C29U C33U A37C C55A,0.615
3,C22U A36G G51C,≤ 0.5
4,C22U C24G A36C A70C,≤ 0.5
5,C22U A36G G51A C66U,0.588
6,C22U A70U,0.842
7,C22U C24G U35C G56C,≤ 0.5
8,C22U A43C U53C C62G,≤ 0.5
9,C22G U47C A65U,0.64
10,C22G U32C A42C G48C C55G,≤ 0.5
11,C22U A40G C61U U64G A69U,≤ 0.5
12,C22U A37U G52C C61G C66A,≤ 0.5
13,C22U A36C C55U U59A,≤ 0.5
14,C22G G68C,0.696
15,C22G G68U,0.865
16,C22U A43U C49U C55G C61U,0.534
17,C22U C24A A43U A57G,≤ 0.5
18,C22U C29G C34G A42U U54C G56A,≤ 0.5
19,C22U C27U G51A A57U C61G,≤ 0.5
20,C22U C27U G44C,0.659
21,C22U C24U G50C,0.618
22,C22U A37G G48C,0.54
23,C22U A40G A43U C46G C49G C62U U64C,≤ 0.5
24,C22U A43U C55G C61U,0.659

row,Variant,yeast fitness
1,C22U C24G C30U G44A G56A,≤ 0.5
2,C22U A37C G44A G63C,≤ 0.5
3,C22U C30U A57C,0.528
4,C22U A40C C62U,0.648
5,C22U C29A A65U,≤ 0.5
6,C22G U47A U54A C61G,≤ 0.5
7,C22U C30U A37U C46G U64A G67A,≤ 0.5
8,C22U C29G,0.657
9,C22U C29G C33U C61U A69C,≤ 0.5
10,C22G U32C G38C C60U,≤ 0.5
11,C22U C27U C33A C60U C62G,0.558
12,C22G U47C G50A,≤ 0.5
13,C22U C24G C34U A37G G44A,≤ 0.5
14,C22U A45U A69U,0.804
15,C22G G63A G68U,≤ 0.5
16,C22U A40U A65U,≤ 0.5
17,C22U C27G A40C,0.55
18,C22U C24U,0.885
19,C22U C24G,0.583
20,C22U C24U U35A A42C A57C,0.638
21,C22U C29U C33U A37C A43U C55A,≤ 0.5
22,C22G U26C,0.971
23,C22U C24U C60G,≤ 0.5
24,C22U A45U C49A,≤ 0.5

row,Variant,yeast fitness
1,C22U C24A A43C C55U,≤ 0.5
2,C22U A36G C55A,≤ 0.5
3,C22U C27G U28G U32G,≤ 0.5
4,C22U A45U,0.909
5,C22U A45C,0.75
6,C22U C24A G56A A70U,≤ 0.5
7,C22U A36C C66A,≤ 0.5
8,C22G U54A C55U C66A,≤ 0.5
9,C22G U32G G48A G52A,≤ 0.5
10,C22U C27U A37G,0.643
11,C22U A36U C49U G58C,0.575
12,C22U C30A U64A,0.574
13,C22G U59C,0.864
14,C22G U28A C31G C55A G68C,0.539
15,C22G U32C G58A,0.654
16,C22U C24U U47C,0.705
17,C22U C24A G25U A42G,≤ 0.5
18,C22U C24G U28A A45C A57C C61U,0.581
19,C22U A45G G58C,0.608
20,C22U C29G A42G,0.697
21,C22G U26C C33U A37U A40C G63C,≤ 0.5
22,C22U C24G C61A,0.53
23,C22U C27G A40G A42G,≤ 0.5
24,C22U A42G C61U,0.612

row,Variant,yeast fitness
1,C22U C30G U54C C62G A65U,≤ 0.5
2,C22U C27U G56A,0.51
3,C22U C27G G41A C55U,≤ 0.5
4,C22G G63A,0.891
5,C22U A40U A43G A65U,0.536
6,C22G U26G C66U,≤ 0.5
7,C22U C30G,0.515
8,C22U C30A,0.706
9,C22U C30U,0.758
10,C22G U35C G50C,≤ 0.5
11,C22U C30U A37G G68A,≤ 0.5
12,C22U A36C C49U A65G,0.528
13,C22U C24A A42U C61U,0.562
14,C22G U53G C55U,≤ 0.5
15,C22G U28C C31G,0.6
16,C22U A57U C66U,0.553
17,C22G U47A C49U,0.638
18,C22G U35A U47C C55U,≤ 0.5
19,C22G U32C,1
20,C22G U32G,0.626
21,C22U C24U C33G C55G,≤ 0.5
22,C22U C24G U28A A45C G51A A57C C61U,≤ 0.5
23,C22U C24U U28C C29G C33A G68C,0.569
24,C22U C30A C31U,≤ 0.5

row,Variant,yeast fitness
1,C22U C30G A65C C66U,0.62
2,C22G U28A G44A,≤ 0.5
3,C22U C30U A42G C61A,0.584
4,C22G U47A,0.754
5,C22G U47C,0.89
6,C22G U47G,0.597
7,C22U C24U C46U,0.654
8,C22U A37U G50C C66U,0.697
9,C22U C30G G52A,0.514
10,C22U A40C C66U,0.523
11,C22U C24U A36C A45G G56C,≤ 0.5
12,C22U A43C,0.712
13,C22G U64A,0.696
14,C22G U26G C27G U53A,≤ 0.5
15,C22U C29U A37U,≤ 0.5
16,C22G U35A A57G C62A,0.567
17,C22U A37U G50C,0.634
18,C22U C24G A65U,≤ 0.5
19,C22U A37G A45U G52A,0.588
20,C22U A42G C55G,0.567
21,C22U A65U,0.748
22,C22U A65C,0.708
23,C22U A65G,0.835
24,C22U C27U A57G,0.53

row,Variant,yeast fitness
1,C22U C27U C33A,≤ 0.5
2,C22U C24G C55U A65G,≤ 0.5
3,C22U C27U A42U A43U U47C,≤ 0.5
4,C22U A42G A45C C55G,≤ 0.5
5,C22U C29G A40C A57C,≤ 0.5
6,C22U A42U,0.749
7,C22U A42C,0.808
8,C22U A42G,0.794
9,C22U A43G A45C C46G G63A,0.635
10,C22U A40U C61A G68A,≤ 0.5
11,C22G U32C U54A G68A,≤ 0.5
12,C22U C24A C27U A43C,≤ 0.5
13,C22G U47G A65C,≤ 0.5
14,C22U A37G,0.662
15,C22U C27A A45G G48C,≤ 0.5
16,C22G U54A C55U,≤ 0.5
17,C22G U53G,0.503
18,C22G U53A,0.673
19,C22U A45C G50A,0.698
20,C22U C29U C49A,≤ 0.5
21,C22G U35C C46U C55G,≤ 0.5
22,C22U C30A C55G,≤ 0.5
23,C22U A36C A65U G67C,≤ 0.5
